Experimental data from publication PMC8486320 (Journal of medicinal chemistry, 2021).
Where no end group is shown, it is not given here. The star is where a group is joined. Crotonyl(E) = C/C=C/C(=O)*

What was measured:
AF9 = target: T1, AF9 (Homo sapiens, UniProt P42568); assay: Competitive peptide pulldown, AF9 with H3K9ac; assay type: binding; details: 20 μM compound
T1 sequence (P42568 1-145): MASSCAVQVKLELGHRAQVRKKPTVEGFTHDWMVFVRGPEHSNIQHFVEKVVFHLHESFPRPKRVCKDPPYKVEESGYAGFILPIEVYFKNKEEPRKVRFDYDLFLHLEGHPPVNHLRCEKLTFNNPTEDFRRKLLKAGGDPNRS

GAS41 [1] = target: T2, GAS41 (Homo sapiens, UniProt O95619); assay: Competitive peptide pulldown, GAS41 with H3K27ac; assay type: binding; details: 20 μM compound
ENL = target: T3, ENL (Homo sapiens, UniProt Q03111); assay: Competitive peptide pulldown, ENL with H3K9ac; assay type: binding
T3 sequence (Q03111 1-145): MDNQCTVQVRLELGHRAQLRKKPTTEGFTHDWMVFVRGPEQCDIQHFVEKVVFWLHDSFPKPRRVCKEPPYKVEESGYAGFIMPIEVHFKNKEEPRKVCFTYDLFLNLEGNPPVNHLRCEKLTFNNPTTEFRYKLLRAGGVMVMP

YEATS2 = target: T4, YEATS2 (Homo sapiens, UniProt Q9ULM3); assay: Competitive peptide pulldown, YEATS2 with H3K27cr; assay type: binding; details: 20 μM compound
T4 sequence (Q9ULM3 201-332): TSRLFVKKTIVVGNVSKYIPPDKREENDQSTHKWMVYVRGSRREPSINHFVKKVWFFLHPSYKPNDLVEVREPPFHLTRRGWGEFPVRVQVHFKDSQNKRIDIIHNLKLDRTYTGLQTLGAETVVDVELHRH

ENL YEATS domain [2] = target: T5, ENL YEATS domain (Homo sapiens, UniProt Q03111); assay: AlphaScreen assay, His-ENL YEATS / biotin-H3K9ac interaction; assay type: binding; details: SAR comparison with 11 or 6
T5 sequence (Q03111 1-145): T3 sequence (Q03111 1-145)

YEATS2 YEATS domain = target: T6, YEATS2 YEATS domain (Homo sapiens, UniProt Q9ULM3); assay: AlphaScreen assay, YEATS2 YEATS / H3K27cr peptide; assay type: binding
T6 sequence (Q9ULM3 201-332): T4 sequence (Q9ULM3 201-332)

GAS41 YEATS domain = GAS41 YEATS domain (Homo sapiens, UniProt O95619); assay: AlphaScreen assay, GAS41 YEATS / H3K27ac peptide; assay type: binding
ENL YEATS domain [3] = target: T7, ENL YEATS domain (Homo sapiens, UniProt Q03111); assay: 1H,15N HSQC NMR titration of ENL YEATS domain; assay type: binding; details: 15N-labelled His-ENL, ligand titrated
T7 sequence (Q03111 1-148): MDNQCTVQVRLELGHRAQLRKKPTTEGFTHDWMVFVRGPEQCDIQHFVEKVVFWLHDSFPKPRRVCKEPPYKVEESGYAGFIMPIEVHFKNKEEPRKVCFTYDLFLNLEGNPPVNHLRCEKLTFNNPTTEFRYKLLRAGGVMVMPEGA
In short: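 15N-labelled YEATS domain was expressed in E. coli Rosetta-2 (DE3) pLysS in NH4Cl minimal medium (0.5 mM IPTG, 18 h, 16 °C) and purified by Ni-NTA then size exclusion. 1H,15N HSQC spectra were recorded at 298 K, 600 MHz, on 0.2 mM protein in 25–50 mM Tris-HCl pH 7.5, 150 mM NaCl, 0.2 mM TCEP, 10% D2O. Test compound or H3K27cr peptide (aa 22–31) was added stepwise at set protein:ligand molar ratios.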

AF9 proteins = target: T8, AF9 proteins (Homo sapiens, UniProt P42568); assay: Cellular thermal shift assay; assay type: cell-based; details: HeLa cells, 20 μM, 5 h
T8 sequence (P42568 1-568): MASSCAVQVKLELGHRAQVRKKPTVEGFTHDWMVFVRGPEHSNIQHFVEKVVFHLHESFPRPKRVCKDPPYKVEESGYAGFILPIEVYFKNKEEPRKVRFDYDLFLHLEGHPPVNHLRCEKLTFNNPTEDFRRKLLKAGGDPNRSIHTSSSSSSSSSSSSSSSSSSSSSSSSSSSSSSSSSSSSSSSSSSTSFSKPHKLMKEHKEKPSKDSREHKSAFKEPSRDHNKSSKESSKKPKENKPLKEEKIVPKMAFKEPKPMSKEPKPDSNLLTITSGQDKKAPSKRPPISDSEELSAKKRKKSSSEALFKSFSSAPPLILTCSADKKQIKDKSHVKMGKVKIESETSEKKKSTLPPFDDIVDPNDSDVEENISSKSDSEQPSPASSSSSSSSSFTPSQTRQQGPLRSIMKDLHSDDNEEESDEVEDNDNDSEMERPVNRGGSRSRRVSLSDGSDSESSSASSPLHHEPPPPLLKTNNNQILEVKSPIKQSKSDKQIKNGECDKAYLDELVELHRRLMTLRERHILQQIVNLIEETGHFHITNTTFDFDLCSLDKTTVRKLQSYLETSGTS
In short: (§1)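 Cells were incubated with 20 µM test compound for 5 h, washed three times in PBS and resuspended in PBS with protease inhibitors (about 3 million cells per aliquot). Aliquots were heated 3 min at the indicated temperatures, then held 2 min at room temperature. Cells were lysed with NP40/glycerol/DTT buffer plus three liquid-nitrogen/37 °C freeze-thaw cycles, and cleared at 13,000 rpm, 4 °C, 10 min. Soluble protein was read by western blot.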

MV4;11 cells [4] = assay: Combinatorial treatment of compound 7 and JQ1, MV4; assay type: cell-based, human; details: 7 0 to 20 μM, JQ1 0–200 nM, Combenefit
In short: (§2)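 Leukaemia cells kept in RPMI-1640 with 10% FBS were given DMSO, test compound, JQ1, or the two combined at a concentration matrix for 6 days. Viability was read by CellTiter-Glo luminescence as % surviving relative to DMSO. Drug interaction was scored as synergy using Combenefit.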

MV4;11 cells [5] = assay: Cell growth inhibition assay; assay type: cell-based, human; details: compared with MOLM13 (5 and 10 μM), 3 days
GAS41 [6] = target: T2, GAS41; assay: Cellular thermal shift assay; assay type: cell-based; details: MV4;11 and MOLM13 cells, 20 μM, 5 h, vs DMSO
In short: as §1

U2OS cells = assay: Cell growth inhibition assay; assay type: cell-based, human; details: even at 50 μM, ENL-independent cell line
ENL protein = target: T9, ENL protein (Homo sapiens, UniProt Q03111); assay: Cellular thermal shift assay; assay type: cell-based; details: 20 μM, 5 h
T9 sequence (Q03111 1-559): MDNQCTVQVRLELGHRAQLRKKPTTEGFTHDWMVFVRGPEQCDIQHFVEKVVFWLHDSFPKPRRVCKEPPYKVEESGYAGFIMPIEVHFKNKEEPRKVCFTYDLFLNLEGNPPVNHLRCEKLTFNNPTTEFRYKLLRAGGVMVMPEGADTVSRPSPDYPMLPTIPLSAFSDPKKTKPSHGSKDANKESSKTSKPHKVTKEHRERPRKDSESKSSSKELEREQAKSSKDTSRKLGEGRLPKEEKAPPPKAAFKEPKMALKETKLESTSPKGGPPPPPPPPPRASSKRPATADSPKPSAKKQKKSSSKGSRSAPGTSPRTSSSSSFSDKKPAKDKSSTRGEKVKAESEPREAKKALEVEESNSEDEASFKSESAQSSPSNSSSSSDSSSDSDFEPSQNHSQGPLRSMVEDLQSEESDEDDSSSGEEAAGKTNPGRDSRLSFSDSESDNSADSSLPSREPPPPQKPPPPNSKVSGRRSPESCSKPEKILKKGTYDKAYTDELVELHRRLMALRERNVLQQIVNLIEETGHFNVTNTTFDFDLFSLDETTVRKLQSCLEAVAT
In short: as §1

HOXA9 gene expression = assay: qRT-PCR of HOXA9 gene expression in MOLM13 cells; assay type: cell-based, human
In short: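 MOLM13 cells were treated with test compound or DMSO. Total RNA was extracted and reverse-transcribed, and HOXA9 was quantified by SYBR Green real-time PCR. Expression was normalised to GAPDH by the comparative Ct method; mean ± SEM, n = 3, two-tailed Student's t test.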

MOLM13 cells = assay: Combinatorial treatment of compound 7 and JQ1, MOLM13; assay type: cell-based, human; details: 7 0 to 20 μM, JQ1 0–200 nM, Combenefit
In short: as §2

Caco-2 cell monolayers = assay: Caco-2 cell permeability assay; assay type: in vitro ADME; details: 10 μM, 2 hours, A-B direction
In short: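 Flux was measured across polarised Caco-2 monolayers in triplicate, with ranitidine, talinolol and warfarin as controls. Apparent permeability (Papp) was calculated for the apical-to-basolateral direction.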

T2 sequence (O95619 whole entry): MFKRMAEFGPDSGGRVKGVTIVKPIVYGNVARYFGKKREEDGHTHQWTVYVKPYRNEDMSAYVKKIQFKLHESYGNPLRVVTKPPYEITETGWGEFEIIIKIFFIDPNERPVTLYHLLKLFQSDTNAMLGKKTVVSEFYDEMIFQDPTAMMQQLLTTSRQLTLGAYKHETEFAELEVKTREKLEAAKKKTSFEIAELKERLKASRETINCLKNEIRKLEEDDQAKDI
Sequence of GAS41 YEATS domain (O95619 whole entry, the tested form may be a part): as the sequence (O95619 whole entry) above

Compound: O=C(NCc1ccc(CN2CCC2)cc1)c1ccc2nncn2c1 [compound 11, N-(4-(azetidin-1-ylmethyl)benzyl)-[1,2,4]triazolo[4,3-a]pyridine-6-carboxamide]
- inhibition of AF9 binding to acylated histone peptide (AF9): none of these compounds showed notable inhibition
- inhibition of GAS41 binding to acylated histone peptide (GAS41 [1]): none of these compounds showed notable inhibition
- inhibition of ENL binding to H3K9ac (ENL; 1 μM compound): strongly inhibited
- inhibition of YEATS2 binding to acylated histone peptide (YEATS2): none of these compounds showed notable inhibition

Compound: CC(NC(=O)c1ccc2nncn2c1)c1ccc(CN2CCC2)cc1 (centres unmarked) [compound 16, N-(1-(4-(azetidin-1-ylmethyl)phenyl)ethyl)-[1,2,4]triazolo[4,3-a]pyridine-6-carboxamide]
- inhibition potency compared with parent compound (ENL YEATS domain [2]): greatly reduced the inhibition potency

Compound: CSc1ccc(CNC(=O)c2ccc3nncn3c2)cc1 [compound 1]
- inhibition of AF9 binding to acylated histone peptide (AF9): none of these compounds showed notable inhibition
- inhibition of YEATS2 YEATS domain (IC50 measurement) (YEATS2 YEATS domain): no detectable inhibition
- inhibition of GAS41 binding to acylated histone peptide (GAS41 [1]): none of these compounds showed notable inhibition
- inhibition of GAS41 YEATS domain (IC50 measurement) (GAS41 YEATS domain): no detectable inhibition
- inhibition of ENL binding to H3K9ac (ENL; 5 μM compound): strongly inhibited
- inhibition of YEATS2 binding to acylated histone peptide (YEATS2): none of these compounds showed notable inhibition

Compound: H3K27cr peptide: histone H3 residues 22–31 with a crotonylation at K27 (TKAARK(Crotonyl(E))SAPA; UniProt P68431 23-32, looked up, fragment) [reference compound]
- chemical shift perturbations, exchange regime on the NMR timescale (ENL YEATS domain [3]): intermediate to fast exchange regime

Compound: O=C(NCc1ccc(CNc2ncc(F)cn2)cc1)c1ccc2nncn2c1 [compound 24, N-(4-(((5-fluoropyrimidin-2-yl)amino)methyl)benzyl)-[1,2,4]triazolo[4,3-a]pyridine-6-carboxamide]
- inhibition of AF9 binding to acylated histone peptide (AF9): none of these compounds showed notable inhibition
- inhibition of GAS41 binding to acylated histone peptide (GAS41 [1]): none of these compounds showed notable inhibition
- inhibition of ENL binding to H3K9ac (ENL; 1 μM compound): strongly inhibited
- inhibition of YEATS2 binding to acylated histone peptide (YEATS2): none of these compounds showed notable inhibition

Compound: O=C(NCc1cccc(CN2CCC2)c1)c1ccc2nncn2c1 [compound 15, N-(3-(azetidin-1-ylmethyl)benzyl)-[1,2,4]triazolo[4,3-a]pyridine-6-carboxamide]
- inhibition potency compared with parent compound (ENL YEATS domain [2]): did not result in any increase of potency

Compound: CN(C)Cc1ccc(CNC(=O)c2ccc3nncn3c2)cc1 [compound 7, N-(4-((dimethylamino)methyl)benzyl)-[1,2,4]triazolo[4,3-a]pyridine-6-carboxamide]
- inhibition of AF9 binding to acylated histone peptide (AF9): none of these compounds showed notable inhibition
- thermal stability of AF9 protein (CETSA) (AF9 proteins): stabilized ENL but not AF9 proteins
- interaction with JQ1 in killing leukemia cells (MV4;11 cells [4]): synergistic effect
- inhibition of MV4;11 cell growth (MV4;11 cells [5]): about double amounts of the compound were needed to achieve similar levels of inhibition
- chemical shift perturbations, exchange regime on the NMR timescale (ENL YEATS domain [3]): intermediate to slow exchange regime
- thermal stability of GAS41 protein (CETSA) (GAS41 [6]): little or no difference
- inhibition of GAS41 binding to acylated histone peptide (GAS41 [1]): none of these compounds showed notable inhibition
- response of U2OS cell growth to treatment (U2OS cells): little or no response
- thermal stability of ENL protein (CETSA) (ENL protein; HeLa cells): stabilized ENL
- thermal stability of ENL protein (CETSA) (ENL protein; MV4;11 and MOLM13 cells, vs DMSO): bound and stabilized ENL proteins
- lowest drug concentration effectively suppressing HOXA9 gene expression (HOXA9 gene expression): 2.5 µM
- interaction with JQ1 in killing leukemia cells (MOLM13 cells): synergistic effect
- inhibition of ENL binding to H3K9ac (ENL; 5 μM compound): strongly inhibited
- inhibition of YEATS2 binding to acylated histone peptide (YEATS2): none of these compounds showed notable inhibition
- Caco-2 permeability (Caco-2 cell monolayers): comparable to 11
